# Measurements pooled from the literature.
# Compare with care: the assays were run in different laboratories.
# Organism: Mycolicibacterium smegmatis
# Effect on: microbial growth
SMILES,assay,test system,conditions,MIC
CC(=O)O[C@H]1C[C@@]2(C)[C@@H](C[C@@H](O)[C@H]3[C@@]4(C)CC[C@@H](O)[C@@H](C)[C@@H]4CC[C@@]32C)/C1=C(\CCC=C(C)C)C(=O)O,resazurin,MC^2155,24 h,50 µg/mL
CCCCCC[C@H](CN1CCC(COc2cccc(C(=NOC)c3ccc(Cl)cc3)c2)CC1)OC(N)=O,agar dilution,,,6.5 µg/mL
NNC(=O)c1ccncc1,broth dilution,ATCC700084 MC^2155,,32 µg/mL
Cc1ccc(Nc2nc(-c3cc(C(=O)Nc4cccc(C)n4)no3)cs2)cc1,,MC2155,,> 64 µg/mL
CCOCCOc1ccc(-c2c[nH]c(N)n2)cc1,,ATCC700084 MC^2155,48 h,> 200 µM
C[C@@H](O)[C@H]1C(=O)N2C(C(=O)O)=C(SCCN=CN)C[C@H]12,resazurin,MC^2155,24 h,2.3 µg/mL
Cc1ccc(-c2c[nH]c(N)n2)cc1,,ATCC700084 MC^2155,48 h,100 µM
CO/N=C(\C(=O)N[C@@H]1C(=O)N2C(C(=O)O)=C(COC(C)=O)CS[C@H]12)c1csc(N)n1,resazurin,MC^2155,24 h,75 µg/mL
CCCCc1ccc(-c2c[nH]c(N)n2)cc1,,ATCC700084 MC^2155,48 h,150 µM
C/C(=N\NC(=N)N)c1ccc(-c2ccc(/C(C)=N/Nc3ccccc3Cl)cc2)cc1.Cl,,MC2155,,213 µg/mL
NCC[C@H](O)C(=O)N[C@@H]1C[C@H](N)[C@@H](O[C@H]2O[C@H](CN)[C@@H](O)[C@H](O)[C@H]2O)[C@H](O)[C@H]1O[C@H]1O[C@H](CO)[C@@H](O)[C@H](N)[C@H]1O,broth dilution,MC2155,,≤ 0.5 µg/mL
NC[C@H]1O[C@H](O[C@H]2[C@H](O)[C@@H](O[C@H]3O[C@H](CO)[C@@H](O)[C@H](N)[C@H]3O)[C@H](N)C[C@@H]2N)[C@H](N)C[C@@H]1O,broth dilution,,72 h,1 µg/mL
Cc1ccc(Nc2nc(-c3cc(C(=O)Nc4ccc(O)cc4)no3)cs2)cc1,,MC2155,,> 64 µg/mL
C[C@H]1COc2c(N3CCN(C)CC3)c(F)cc3c(=O)c(C(=O)O)cn1c23,resazurin,MC^2155,24 h,0.14 µg/mL
CO[C@H]1/C=C/O[C@@]2(C)Oc3c(C)c(O)c4c(O)c(c(/C=N/N5CCN(C)CC5)c(O)c4c3C2=O)NC(=O)/C(C)=C\C=C\[C@H](C)[C@H](O)[C@@H](C)[C@@H](O)[C@@H](C)[C@H](OC(C)=O)[C@@H]1C,broth dilution,ATCC700084 MC^2155,,8 µg/mL
O=C(Nc1ccccc1)c1cc(-c2csc(Nc3ccc(Cl)cc3)n2)on1,,MC2155,,> 64 µg/mL
CC[C@H]1OC(=O)[C@H](C)[C@@H](O[C@H]2C[C@@](C)(OC)[C@@H](O)[C@H](C)O2)[C@H](C)[C@@H](O[C@@H]2O[C@H](C)C[C@H](N(C)C)[C@H]2O)[C@](C)(OC)C[C@@H](C)C(=O)[C@H](C)[C@@H](O)[C@]1(C)O,resazurin,MC^2155,24 h,0.36 µg/mL
